Holding throughout (format): functional
Assay [1] relates to Candida tropicalis. In words: Antifungal activity against Candida tropicalis clinical isolate assessed as growth inhibition zone at 50 ug after 24 hrs by Kirby-Bauer agar diffusion assay. Conditions: read-out: IZ. In a few lines: (§1)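 Disk diffusion on yeast nitrogen base agar, swabbed with a McFarland 0.5 suspension in saline. 6 mm cellulose disks carried 10 µL of a 5 mg/mL CH2Cl2 stock (50 ug per disk), air-dried, three disks per plate. Plates were sealed and incubated 24 h at 37°C. Cleared inhibition zones were measured and averaged over triplicates.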
In general terms: A growth-free zone around the sample is the usual read-out of agar diffusion tests.

Assay [2] deals with Candida parapsilosis. In words: Antifungal activity against Candida parapsilosis ATCC 22019 assessed as growth inhibition zone at 50 ug after 24 hrs by Kirby-Bauer agar diffusion assay. Conditions: Lodderomyces parapsilosis, ATCC 22019, 24 h; read-out: IZ. In a few lines:
as §1

Assay [3] deals with Cyberlindnera jadinii. Description: Antifungal activity against Candida utilis ATCC 29950 assessed as growth inhibition zone at 50 ug after 24 by Kirby-Bauer agar diffusion assay. The following applies: Williopsis jadinii, read-out: IZ. Put shortly: as §1
In assay [4] the test system is Pichia kudriavzevii. In words: Antifungal activity against Candida krusei ATCC 14243 assessed as growth inhibition zone at 50 ug after 24hrs by Kirby-Bauer agar diffusion assay. The following applies: ATCC 14243, 24 h, read-out: IZ. In a few lines:
as §1

Assay [5] has as its system Kluyveromyces marxianus. In words: Antifungal activity against Candida kefyr ATCC 20409 assessed as growth inhibition zone at 50 ug after 24 hrs by Kirby-Bauer agar diffusion assay. The following applies: ATCC 20409, 24 h, read-out: IZ. Put shortly: as §1
The subject of assay [6] is Nakaseomyces glabratus. Description: Antifungal activity against Candida glabrata ATCC 15126 assessed as growth inhibition zone at 50 ug after 24 hrs by Kirby-Bauer agar diffusion assay. Conditions: ATCC 15126, 24 h, read-out: IZ. In a few lines:
as §1

In assay [7] the test system is Candida albicans. In words: Antifungal activity against Candida albicans ATCC 2091 assessed as growth inhibition zone at 50 ug after 24 hrs by Kirby-Bauer agar diffusion assay. Conditions: ATCC 2091, 24 h, read-out: IZ. In a few lines:
as §1

The subject of assay [8] is Clavispora lusitaniae. In words: Antifungal activity against Candida lusitaniae ATCC 34449 assessed as growth inhibition zone at 50 ug after 24 by Kirby-Bauer agar diffusion assay. The following applies: read-out: IZ. In a few lines: as §1

For `CSN1C(=O)[C@H](Oc2ccccc2)[C@@H]1/C=C/c1ccccc1`, the zone of inhibition at 50 µg/disc came to 0 mm in assay [1]; 0 mm in assay [2]; 0 mm in assay [3]; 0 mm in assay [4]; 0 mm in assay [5]; 9 mm in assay [6]. Moreover, the zone of inhibition at 50 µg/disc in assay [7] and in assay [8] was 0 mm in each case.

For `CSN1C(=O)[C@H](OC(C)=O)[C@@H]1c1ccccc1`, the zone of inhibition at 50 µg/disc worked out at 15 mm in assay [1]; 0 mm in assay [2]; 16 mm in assay [3]; 0 mm in assay [4]; 9 mm in assay [5]; 0 mm in assay [6]. The zone of inhibition at 50 µg/disc in assay [7] amounted to 14 mm; in assay [8], 15 mm.

For the compound `CO[C@H]1C(=O)N(SC)[C@H]1c1ccc(Cl)cc1`, the zone of inhibition at 50 µg/disc in assay [1] stood at 0 mm; in assay [2], 0 mm; in assay [3] it was 0 mm; in assay [4] it was 0 mm; in assay [5], 10 mm; in assay [6], 0 mm. Further, the zone of inhibition at 50 µg/disc in assay [7] worked out at 0 mm; in assay [8] it was 14 mm.

For the compound `CO[C@H]1C(=O)N(SC)[C@H]1c1cccc(Br)c1`, the zone of inhibition at 50 µg/disc in assay [1] came out at 18 mm; in assay [2], 18 mm; in assay [3] it was 14 mm; in assay [4], 0 mm; in assay [5], 14 mm; in assay [6], 17 mm. For the same compound, the figures for the zone of inhibition at 50 µg/disc in assay [7] and in assay [8] were 20 mm and 15 mm, respectively.

Regarding `CCC(C)SN1C(=O)[C@H](OC)[C@@H]1c1ccccc1Cl` (stereo partly drawn), the zone of inhibition at 50 µg/disc amounted to 13 mm in assay [1]; 0 mm in assay [2]; 0 mm in assay [3]; 0 mm in assay [4]; 0 mm in assay [5]; 0 mm in assay [6]. The zone of inhibition at 50 µg/disc is 16 mm in assay [7] and 0 mm in assay [8].

Take `CO[C@H]1C(=O)N(SC)[C@H]1c1cc(Cl)cc(Cl)c1Cl`: the zone of inhibition at 50 µg/disc in assay [1] stood at 22 mm; in assay [2], 26 mm; in assay [3], 19 mm; in assay [4] it was 0 mm; in assay [5], 30 mm; in assay [6], 31 mm. Further, the zone of inhibition at 50 µg/disc in assay [7] and in assay [8] was 23 mm each time.

For the compound `CSN1C(=O)[C@@H](OC(C)=O)[C@H]1c1ccccc1`, the zone of inhibition at 50 µg/disc in assay [1] is 11 mm; in assay [2] it was 0 mm; in assay [3] it was 16 mm; in assay [4], 0 mm; in assay [5], 0 mm; in assay [6], 0 mm. Besides, the values for the zone of inhibition at 50 µg/disc in assay [7] and in assay [8] were 14 mm and 10 mm, respectively.

With `CSN1C(=O)[C@H](OC(C)=O)[C@@H]1/C=C/c1ccccc1`, the zone of inhibition at 50 µg/disc in assay [1] turned out to be 0 mm; in assay [2] it was 0 mm; in assay [3] it was 13 mm; in assay [4] it was 0 mm; in assay [5] it was 12 mm; in assay [6], 14 mm. Also, the zone of inhibition at 50 µg/disc in assay [7] and in assay [8] was 0 mm in each case.

For the compound `CSN1C(=O)[C@H](Oc2ccccc2)[C@@H]1CCc1ccccc1`, the zone of inhibition at 50 µg/disc came out at 19 mm in assay [1]; 14 mm in assay [2]; 21 mm in assay [3]; 0 mm in assay [4]; 19 mm in assay [5]; 18 mm in assay [6]. Also, the zone of inhibition at 50 µg/disc in assay [7] amounted to 25 mm; in assay [8] it was 14 mm.

On to `CO[C@H]1C(=O)N(SC)[C@H]1c1ccccc1F`, for which the zone of inhibition at 50 µg/disc is 0 mm in assay [1]; 19 mm in assay [2]; 14 mm in assay [3]; 0 mm in assay [4]; 15 mm in assay [5]; 0 mm in assay [6]. Moreover, the zone of inhibition at 50 µg/disc in assay [7] came out at 15 mm; in assay [8] it was 0 mm.

Consider `CO[C@H]1C(=O)N(SC)[C@H]1c1ccc(Cl)cc1Cl`, for which the zone of inhibition at 50 µg/disc is 23 mm in assay [1]; 31 mm in assay [2]; 21 mm in assay [3]; 0 mm in assay [4]; 28 mm in assay [5]; 32 mm in assay [6]. Further, the zone of inhibition at 50 µg/disc in assay [7] stood at 27 mm; in assay [8], 22 mm.

For `CO[C@H]1C(=O)N(SC)[C@H]1c1ccc(Br)cc1`, the zone of inhibition at 50 µg/disc in assay [1] turned out to be 20 mm; in assay [2], 23 mm; in assay [3], 17 mm; in assay [4] it was 0 mm; in assay [5] it was 17 mm; in assay [6], 19 mm. Further, the zone of inhibition at 50 µg/disc in assay [7] is 25 mm; in assay [8] it was 17 mm.

With `CO[C@H]1C(=O)N(SC)[C@H]1/C=C/c1ccccc1`, the zone of inhibition at 50 µg/disc is 14 mm in assay [1]; 13 mm in assay [2]; 19 mm in assay [3]; 0 mm in assay [4]; 14 mm in assay [5]; 16 mm in assay [6]. For the same compound, the figures for the zone of inhibition at 50 µg/disc in assay [7] and in assay [8] were 27 mm and 14 mm, respectively.

For `CO[C@H]1C(=O)N(SC)[C@H]1c1cc(F)c(F)cc1F`, the zone of inhibition at 50 µg/disc in assay [1] came to 20 mm; in assay [2] it was 22 mm; in assay [3], 14 mm; in assay [4], 0 mm; in assay [5], 16 mm; in assay [6], 14 mm. Further, the figures for the zone of inhibition at 50 µg/disc in assay [7] and in assay [8] were 25 mm and 14 mm, respectively.

As to `CO[C@H]1C(=O)N(SC)[C@H]1c1ccccc1I`, the zone of inhibition at 50 µg/disc in assay [1] stood at 15 mm; in assay [2], 22 mm; in assay [3], 15 mm; in assay [4], 0 mm; in assay [5], 15 mm; in assay [6], 20 mm. The zone of inhibition at 50 µg/disc in assay [7] is 16 mm; in assay [8], 17 mm.

Take `CO[C@H]1C(=O)N(SC)[C@H]1c1cc(F)c(F)c(F)c1`: the zone of inhibition at 50 µg/disc in assay [1] was found to be 19 mm; in assay [2] it was 34 mm; in assay [3], 29 mm; in assay [4], 0 mm; in assay [5], 17 mm; in assay [6], 18 mm. The zone of inhibition at 50 µg/disc in assay [7] and in assay [8] was 25 mm throughout.

As for `CO[C@H]1C(=O)N(SC)[C@H]1c1cccc(Cl)c1`, the zone of inhibition at 50 µg/disc came out at 20 mm in assay [1]; 28 mm in assay [2]; 19 mm in assay [3]; 0 mm in assay [4]; 13 mm in assay [5]; 21 mm in assay [6]. For the same compound, the zone of inhibition at 50 µg/disc in assay [7] stood at 23 mm; in assay [8], 13 mm.

For the compound `CSN1C(=O)[C@H](OC(C)=O)[C@@H]1CCc1ccccc1`, the zone of inhibition at 50 µg/disc in assay [1] came out at 0 mm; in assay [2] it was 0 mm; in assay [3] it was 0 mm; in assay [4] it was 0 mm; in assay [5] it was 13 mm; in assay [6], 15 mm. Also, the zone of inhibition at 50 µg/disc in assay [7] and in assay [8] was 0 mm throughout.

On to `CO[C@H]1C(=O)N(SC)[C@H]1c1ccc(I)cc1`, for which the zone of inhibition at 50 µg/disc in assay [1] amounted to 12 mm; in assay [2], 25 mm; in assay [3], 20 mm; in assay [4], 0 mm; in assay [5] it was 19 mm; in assay [6], 22 mm. Besides, the zone of inhibition at 50 µg/disc in assay [7] stood at 16 mm; in assay [8] it was 20 mm.

On to `CO[C@H]1C(=O)N(SC)[C@H]1c1ccc(F)cc1`, for which the zone of inhibition at 50 µg/disc in assay [1] stood at 0 mm; in assay [2], 21 mm; in assay [4] it was 0 mm; in assay [6] it was 0 mm; in assay [7], 16 mm; in assay [8], 0 mm.
